From publication PMC6217956 (The FEBS journal, 2016) come the findings set out here.

What all share (type): binding
One assay addresses T1, PTN (Homo sapiens, UniProt P21246).
T1 sequence (P21246 33-168): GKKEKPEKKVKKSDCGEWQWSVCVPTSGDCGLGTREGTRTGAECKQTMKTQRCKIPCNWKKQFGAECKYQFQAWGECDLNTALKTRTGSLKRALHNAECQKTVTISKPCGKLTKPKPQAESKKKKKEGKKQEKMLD
The assay is described as follows: PRE control experiment with 4-hydroxy-TEMPO. Conditions: under the condition of the PRE experiments.

For assay [1], the target named is T2, C-terminal truncated PTN (residues 1 to 114) (Homo sapiens, UniProt P21246).
T2 sequence (P21246 33-146): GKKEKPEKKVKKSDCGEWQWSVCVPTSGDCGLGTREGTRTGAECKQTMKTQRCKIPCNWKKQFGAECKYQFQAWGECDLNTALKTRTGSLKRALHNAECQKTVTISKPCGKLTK
The experiment in a line: Immobilized CSA and CSE ELISA of C-terminal truncated PTN. Conditions: immobilized native CS, biotinylated truncated PTN (residues 1 to 114). In short, it runs like this: (§1)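 Human PTN (wild type or residues 1–114) was expressed in E. coli Origami B (DE3), purified on a heparin column, and biotinylated by EDC coupling to amine-PEG-biotin (MES pH 5.5). CSA or CSE was EDC/NHS-crosslinked overnight to poly-L-lysine-coated amine plates, then blocked with 5% BSA for 1.5 h. PTN at 2.5–0.015 μg/ml, 1 h; streptavidin-HRP 1 h; TMB; HCl stop; A450. Kd by 1:1 Langmuir fit; ≥3 runs, triplicate points.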

For a further assay, the target named is T3, wild type PTN (Homo sapiens, UniProt P21246).
T3 sequence (P21246 33-168): T1 sequence (P21246 33-168)
The assay is described as follows: Immobilized CSA and CSE ELISA of wild type PTN. To be noted: immobilized native CS, biotinylated wild type PTN, Langmuir isotherm 1:1. The gist of the method: as §1
(An ELISA detects its analyte on a solid surface through an enzyme-linked reagent.)

Regarding `CC1(C)CC(O)CC(C)(C)N1[O]` [4-hydroxy-TEMPO], the “non-specific interactions between the TEMPO moiety and PTN” value at PTN is recorded as “no non-specific interactions”. For Chondroitin Sulfate A [CSA], the Kd result in assay [1] was “failed to bind”; at wild type PTN, approximately 17 nM. On to Chondroitin Sulfate E [CSE], for which the Kd result (in assay [1]; on wild type PTN) was “four to five” throughout.

Usually Kd stands for the free concentration of one partner at which half of the binding sites on the other are occupied at equilibrium, for simple one-to-one binding. The low end stands for higher affinity, the high end for lower affinity.
